Compound activity deposited in PubChem by Broad Institute.
Hits are enriched below; roughly 3.6% of the tested compounds scored in any of these assays.
Wnt bcat act – activates Wnt/beta-catenin signaling in a reporter cell assay. activator, plate reader. activation, % at 9.35 µM. 300,000 compounds, 1.2% hits. AID 743398; in the data active means activation above about 30%, passing the limit was not always enough
SR-BI HDL uptake – mouse SR-BI HDL lipid transfer inhibition; Q61009; inhibition, % at 12.5 µM; ldlA[mSR-BI] CHO cells, DiI-HDL uptake fluorescence, 3 h; 320,000 compounds, 0.96% hits;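 active means mean replicate inhibition of at least 70% and a set share of replicates each scoring 70 or more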
Target sequence (Q61009 whole entry, looked up): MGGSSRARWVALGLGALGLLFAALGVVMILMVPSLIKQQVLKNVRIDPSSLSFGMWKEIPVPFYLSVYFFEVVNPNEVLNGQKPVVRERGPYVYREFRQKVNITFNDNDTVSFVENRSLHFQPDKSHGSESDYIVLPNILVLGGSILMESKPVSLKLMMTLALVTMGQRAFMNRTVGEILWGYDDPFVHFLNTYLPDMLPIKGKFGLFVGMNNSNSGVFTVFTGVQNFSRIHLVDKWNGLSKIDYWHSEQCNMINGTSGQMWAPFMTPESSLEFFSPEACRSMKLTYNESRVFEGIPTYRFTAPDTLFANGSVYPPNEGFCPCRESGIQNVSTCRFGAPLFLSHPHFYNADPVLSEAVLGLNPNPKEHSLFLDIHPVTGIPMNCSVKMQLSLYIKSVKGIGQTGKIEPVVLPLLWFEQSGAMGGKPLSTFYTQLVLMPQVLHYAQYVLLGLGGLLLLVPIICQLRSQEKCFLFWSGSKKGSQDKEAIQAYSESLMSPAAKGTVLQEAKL
HSF1 activator – increases HSF-1 driven luciferase reporter signal | NIH3T3-HGL HSF-1 luciferase reporter, MG132, 8 h; 100% = twice DMSO control signal | activation, % at 9 µM | 300,000 compounds, 1.7% hits;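 active means mean replicate activation of at least 50% with a set share of replicates each reaching 50%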
MITF TRPM1 HTS – increases MITF-driven TRPM1 promoter luciferase signal; SK-MEL-5 TRPM1-promoter luciferase, 24 h; % of positive control, neutral wells = 0; activation, % at 12.5 µM; 300,000 compounds, 0.75% hits;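 active means mean activation of at least 80% with every replicate also reaching 80%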
SR-BI uptake up – SR-BI HDL lipid transfer activation | 320,000 compounds, 0.096% hits | AID 504775 | activation, % at 12.5 µM | CHO ldlA[mSR-BI] cells, DiI-HDL uptake fluorescence, 3 h; 100 = double the neutral-control signal;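 active means mean replicate activation of at least 60% and every replicate at or above 60%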
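Material: SR-BI-overexpressing, LDLR-lacking CHO cells | Dosing: Single compound concentration, delivered by pin transfer | Probe or stimulus: Labelled HDL, 10 µg/mL | Signal: Bottom-read cell fluorescence after medium removal, ex 550/em 595 nm | Schedule: 3 h, 37 °C | Evaluation: HDL uptake via cellular fluorescence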
Numbers stand for hits.

Results for O=C1/C(=C\c2ccc(O)c(O)c2)SC(=S)N1Cc1ccccc1 ?
Wnt bcat act: inactive; SR-BI HDL uptake: 83; HSF1 activator: inactive; MITF TRPM1 HTS: inactive; SR-BI uptake up: inactive

What do the screens show for `Cc1cc(C(=O)N/N=C/c2cc(N=Nc3ccccc3)ccc2O)n[nH]1`?
SR-BI HDL uptake: 115; HSF1 activator: inactive; MITF TRPM1 HTS: inactive; SR-BI uptake up: inactive

Results for CCc1nnc(N/N=C/c2ccccc2F)n1N ?
Wnt bcat act: inactive; SR-BI HDL uptake: inactive; HSF1 activator: 59; MITF TRPM1 HTS: inactive; SR-BI uptake up: inactive

What do the screens show for `CCOC(=O)Cn1ccc2cc(S(=O)(=O)N3CCCC3)ccc21`?
Wnt bcat act: inactive

Results for CCOC(=O)N1CCN(C(=O)CSCC(=O)Nc2nc(-c3ccc(OC)cc3)cs2)CC1 ?
SR-BI HDL uptake: inactive; SR-BI uptake up: inactive

What do the screens show for `CC(=O)c1ccc(-c2c(C)cc3oc(=O)cc(-c4ccccc4)c3c2C)cc1`?
Wnt bcat act: inactive; SR-BI HDL uptake: inactive; MITF TRPM1 HTS: inactive; SR-BI uptake up: inactive

Results for COc1ccc(-c2cc3ccc(F)cc3cn2)cc1 ?
Wnt bcat act: inconclusive; SR-BI HDL uptake: inactive; MITF TRPM1 HTS: inactive; SR-BI uptake up: inactive

Results for Cc1cccc(C)c1NC(=O)C1(C)CCC(=O)N1C1CC1 (configuration not stated) ?
Wnt bcat act: inactive

How did COc1ccccc1N1CCN(/N=C\c2ccc(C)o2)CC1 do in these assays?
Wnt bcat act: 42; SR-BI HDL uptake: inactive; HSF1 activator: 63; MITF TRPM1 HTS: inactive; SR-BI uptake up: inactive

What do the screens show for `CCCC(=O)n1nc(-c2ccc(C)cc2)nc1NCc1ccco1`?
Wnt bcat act: 47; SR-BI HDL uptake: inactive; HSF1 activator: inactive; MITF TRPM1 HTS: inactive; SR-BI uptake up: inactive

Results for O=C(CSc1nnc(-c2ccccc2)c(-c2ccccc2)n1)N1CCc2ccccc21 ?
SR-BI HDL uptake: inactive; HSF1 activator: 129.8; MITF TRPM1 HTS: inactive; SR-BI uptake up: inactive

How did Cc1cc2oc(=O)cc(COC(=O)c3n[nH]c4ccccc34)c2cc1C do in these assays?
SR-BI HDL uptake: inactive; HSF1 activator: 51; MITF TRPM1 HTS: 92; SR-BI uptake up: inactive

What do the screens show for `C#CCOCC1CNC(=S)O1` (configuration not stated)?
Wnt bcat act: inactive

What do the screens show for `CNC(C)C#Cc1ccc2oc3cccc(OC)c3c(=O)c2c1` (configuration not stated)?
Wnt bcat act: inactive; SR-BI HDL uptake: inactive; HSF1 activator: inactive; MITF TRPM1 HTS: inactive; SR-BI uptake up: inactive

What do the screens show for `CC(C)(C)n1ncc2c(=O)n(CC(=O)c3ccccc3)cnc21`?
SR-BI HDL uptake: inactive; HSF1 activator: inactive; MITF TRPM1 HTS: 96; SR-BI uptake up: inactive

What do the screens show for `O=C(O)C1C(c2ccccc2)C(C(=O)Oc2ccccc2)C1c1ccccc1` (configuration not stated)?
SR-BI HDL uptake: inactive; HSF1 activator: inactive; MITF TRPM1 HTS: inactive; SR-BI uptake up: inactive

Results for CCN(CC)S(=O)(=O)c1ccc2oc(C(=O)NC(C)C)c(C)c2c1 ?
Wnt bcat act: inactive; SR-BI HDL uptake: inactive; HSF1 activator: inactive; SR-BI uptake up: inactive

How did Nc1nc(N)nc(-c2ccc(Cl)c(Cl)c2)n1 do in these assays?
Wnt bcat act: 38; SR-BI HDL uptake: inactive; MITF TRPM1 HTS: inactive; SR-BI uptake up: inactive

What do the screens show for `Cc1cccc(C)c1NC(=O)C1(C)CSCC(=O)N1CCc1ccccc1F` (configuration not stated)?
Wnt bcat act: inactive

Results for Cc1cc(=O)oc2cc(NC(=O)c3cccc(F)c3)ccc12 ?
Wnt bcat act: inactive; SR-BI HDL uptake: inactive; HSF1 activator: inactive; MITF TRPM1 HTS: inactive; SR-BI uptake up: inactive

How did CN1CCN(C2CN(Cc3cn(Cc4ccc(F)cc4)nn3)S(=O)(=O)C2)CC1 (configuration not stated) do in these assays?
Wnt bcat act: inactive

Results for O=C(COC(=O)C1Cc2ccccc2CN1C(=O)c1ccccc1Cl)Nc1ccc(N2CCOCC2)cc1 (configuration not stated) ?
SR-BI HDL uptake: 76; HSF1 activator: inactive; MITF TRPM1 HTS: inactive; SR-BI uptake up: inactive

Results for Cc1ccc(NC(=O)c2ccccc2NC(=O)Cc2ccccc2)cc1 ?
Wnt bcat act: 35; SR-BI HDL uptake: inactive; HSF1 activator: inactive; MITF TRPM1 HTS: inactive; SR-BI uptake up: inactive

How did CC(C)CCOC(=O)C1C(c2ccccc2)C(C(=O)O)C1c1ccccc1 (configuration not stated) do in these assays?
Wnt bcat act: 43; SR-BI HDL uptake: inactive; HSF1 activator: inactive; MITF TRPM1 HTS: inactive; SR-BI uptake up: inactive
